Active and inactive are the calls of the source. No cut-off for these calls is given here.
What was measured:
[1] = molecular target: T1, Beta-galactosidase/Glucosylceramidase (Bos taurus, UniProt Q58D55+Q2KHZ8); assay: Inhibition of bovine liver beta-glucosidase/beta-galatosidase
T1 sequence (Q58D55 whole entry): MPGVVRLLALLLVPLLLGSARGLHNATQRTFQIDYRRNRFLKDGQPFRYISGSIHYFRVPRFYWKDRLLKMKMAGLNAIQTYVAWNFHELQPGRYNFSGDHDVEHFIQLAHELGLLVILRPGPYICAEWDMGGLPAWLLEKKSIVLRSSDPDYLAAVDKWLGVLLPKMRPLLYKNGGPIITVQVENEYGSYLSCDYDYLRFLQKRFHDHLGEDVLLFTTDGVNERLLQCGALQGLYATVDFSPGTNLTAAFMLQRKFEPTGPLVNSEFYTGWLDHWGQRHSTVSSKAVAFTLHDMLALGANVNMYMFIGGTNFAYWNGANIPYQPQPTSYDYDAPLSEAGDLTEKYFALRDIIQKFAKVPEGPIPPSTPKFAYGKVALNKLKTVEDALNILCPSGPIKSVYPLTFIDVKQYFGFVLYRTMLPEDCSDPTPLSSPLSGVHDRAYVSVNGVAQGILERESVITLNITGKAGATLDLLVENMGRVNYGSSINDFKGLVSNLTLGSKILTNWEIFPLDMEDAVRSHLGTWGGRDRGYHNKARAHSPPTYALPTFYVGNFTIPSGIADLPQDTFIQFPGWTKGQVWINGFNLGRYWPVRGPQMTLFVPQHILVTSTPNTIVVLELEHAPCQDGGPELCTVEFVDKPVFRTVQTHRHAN
T1 sequence (Q2KHZ8 whole entry): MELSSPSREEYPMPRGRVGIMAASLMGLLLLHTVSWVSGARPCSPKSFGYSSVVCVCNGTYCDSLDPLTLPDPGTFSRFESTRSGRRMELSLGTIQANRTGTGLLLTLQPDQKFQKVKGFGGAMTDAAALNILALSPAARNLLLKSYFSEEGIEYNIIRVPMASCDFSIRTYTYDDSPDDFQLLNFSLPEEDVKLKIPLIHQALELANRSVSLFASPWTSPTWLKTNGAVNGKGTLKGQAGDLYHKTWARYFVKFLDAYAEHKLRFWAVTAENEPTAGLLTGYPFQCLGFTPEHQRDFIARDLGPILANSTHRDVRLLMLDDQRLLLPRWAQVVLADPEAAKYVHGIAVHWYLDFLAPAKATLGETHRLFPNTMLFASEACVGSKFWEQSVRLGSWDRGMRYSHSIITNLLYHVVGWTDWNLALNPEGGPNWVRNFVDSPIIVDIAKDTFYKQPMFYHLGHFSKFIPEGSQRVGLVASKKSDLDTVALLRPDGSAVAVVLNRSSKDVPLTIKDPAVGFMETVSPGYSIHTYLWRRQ

[2] = molecular target: T2, Lysosomal acid glucosylceramidase (Homo sapiens, UniProt P04062); assay: Uncompetitive inhibition of human beta-glucosidase by Michaelis-Menten kinetics analysis
T2 sequence (P04062 whole entry): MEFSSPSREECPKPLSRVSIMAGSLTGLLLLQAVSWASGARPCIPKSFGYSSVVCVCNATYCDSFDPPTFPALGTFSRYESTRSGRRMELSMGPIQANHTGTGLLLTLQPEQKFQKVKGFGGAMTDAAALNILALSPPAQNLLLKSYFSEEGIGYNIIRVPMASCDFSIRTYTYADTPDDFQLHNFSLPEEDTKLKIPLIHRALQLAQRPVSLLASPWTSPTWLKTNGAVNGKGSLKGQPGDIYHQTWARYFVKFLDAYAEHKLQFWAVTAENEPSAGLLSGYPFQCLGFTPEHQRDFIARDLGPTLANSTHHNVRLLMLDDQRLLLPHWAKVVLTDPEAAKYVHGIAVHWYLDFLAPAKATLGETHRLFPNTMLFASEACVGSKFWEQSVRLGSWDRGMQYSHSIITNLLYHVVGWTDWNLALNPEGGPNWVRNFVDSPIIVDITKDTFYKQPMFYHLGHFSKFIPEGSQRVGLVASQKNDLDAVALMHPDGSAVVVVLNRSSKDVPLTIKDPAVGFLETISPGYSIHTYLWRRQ

[3] = Inhibition of lysosomal alpha-glucosidase
[4] = Inhibition of lysosomal beta-glucosidase; conditions: concentration not given here
Outline: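 Enzyme and test solution (or water for controls) were pre-incubated at 27 °C for 10–20 min. Substrate was then added and incubated at 27 °C for 10–20 min. The reaction was stopped with glycine solution and absorbance read at 405 nm. Wells were in triplicate with triplicate controls. Results are % inhibition at 1 mg/ml at optimal pH.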

[5] = Inhibition of lysosomal alpha-glucosidase
[6] = system: Saccharomyces cerevisiae; assay: Inhibition of Saccharomyces cerevisiae alpha-D-glucosidase at 1 mg/ml after 10 to 20 mins
Outline: (§1)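 Enzyme was pre-incubated with test solution at 1 mg/ml, or dH2O for controls, for 10–20 min at 27 °C. Substrate was added and incubation continued for the same time at 27 °C. The reaction was stopped with glycine solution and read at 405 nm. Each sample and control ran in three wells at the enzyme's optimal pH. Values are % inhibition.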

[7] = system: Geobacillus stearothermophilus; assay: Inhibition of Bacillus stearothermophilus alpha-D-glucosidase at 1 mg/ml after 10 to 20 mins; outline: as §1
[8] = system: Oryza sativa; assay: Inhibition of rice alpha-D-glucosidase at 1 mg/ml after 10 to 20 mins; outline: as §1
[9] = system: Prunus; assay: Inhibition of almond beta-D-glucosidase at 1 mg/ml after 10 to 20 mins; outline: as §1
[10] = system: Canavalia ensiformis; assay: Inhibition of jack bean alpha-D-mannosidase at 1 mg/ml after 10 to 20 mins; outline: as §1
[11] = system: Cellulomonas fimi; assay: Inhibition of Cellulomonas fimi beta-D-mannosidase at 1 mg/ml after 10 to 20 mins; outline: as §1
[12] = organism: Bos taurus; assay: Inhibition of bovine kidney N-acetyl-beta-D-glucosaminidase at 1 mg/ml after 10 to 20 mins; outline: as §1
[13] = molecular target: Alpha-galactosidase (Coffea arabica) (UniProt Q42656); assay: Inhibition of green coffee beans alpha-D-galactosidase at 1 mg/ml after 10 to 20 mins; outline: as §1
Alpha-galactosidase (Coffea arabica), sequence (Q42656 16-378 limits assumed): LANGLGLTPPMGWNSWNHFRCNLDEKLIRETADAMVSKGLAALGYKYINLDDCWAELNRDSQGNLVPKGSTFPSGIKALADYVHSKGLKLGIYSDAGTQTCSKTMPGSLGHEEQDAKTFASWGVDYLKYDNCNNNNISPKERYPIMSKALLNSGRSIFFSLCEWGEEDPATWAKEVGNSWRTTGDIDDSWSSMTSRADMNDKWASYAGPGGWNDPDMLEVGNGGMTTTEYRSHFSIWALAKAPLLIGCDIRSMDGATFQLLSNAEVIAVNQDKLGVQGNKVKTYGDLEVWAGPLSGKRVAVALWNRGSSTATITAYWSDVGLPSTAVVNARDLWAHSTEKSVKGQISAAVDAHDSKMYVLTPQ

[14] = molecular target: T3, Beta-galactosidase (Bos taurus) (UniProt Q58D55); assay: Inhibition of bovine kidney beta-D-galactosidase at 1 mg/ml after 10 to 20 mins; outline: as §1
T3 sequence (whole entry): T1 sequence (Q58D55 whole entry)

[15] = system: Penicillium decumbens; assay: Inhibition of Penicillium decumbens naringinase at 1 mg/ml after 10 to 20 mins; outline: as §1
[16] = molecular target: T4, Beta-galactosidase (Bos taurus, UniProt Q58D55); assay: Inhibition of bovine kidney beta-D-galactosidase after 10 to 20 mins
T4 sequence (Q58D55 whole entry): T1 sequence (Q58D55 whole entry)
Outline: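 Bovine kidney β-D-galactosidase was pre-incubated with test solution, or dH2O for controls, for 10–20 min at 27 °C. Substrate was added for a further 10–20 min at 27 °C, then glycine solution, and absorbance at 405 nm. Wells were run in triplicate. Ki and inhibition mode came from Lineweaver–Burk double-reciprocal slopes.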

[17] = Inhibition of alpha-glucosidase

SMILES: O[C@@H]1[C@@H](O)[C@H](O)[C@@]2(O)CO[C@H]1N2C(=S)Nc1ccccc1
- Ki [1]: 2.5 µM

SMILES: O[C@@H]1[C@@H](O)[C@H](O)[C@@]2(O)CO[C@H]1N2
- Ki [1]: 45 µM

SMILES: OCCC(O)CN1CCOCC1 (stereo not drawn)
- Ki [2]: 640 µM

SMILES: O=C(Nc1ccccc1)N1[C@@H]2OC[C@]1(O)[C@@H](O)[C@H](O)[C@H]2O
- Ki [1]: 30 µM

SMILES: O=C(Nc1ccccc1)N1[C@@H]2OC[C@]1(O)[C@@H](O)[C@@H](O)[C@H]2O
- Ki [1]: 68 µM

SMILES: OCCN1CCOCC1
- Ki [2]: 620 µM

SMILES: O[C@H]1[C@H](O)[C@@H](O)CN2CC[C@H](O)[C@H]12 [CASTANOSPERMINE]
- Ki [3]: 0.1 µM
- inhibition ([3]; concentration not given here): 100%
- inhibition [4]: 96%
- Ki [5]: 0.1 µM

SMILES: CCCCCCCCN1C[C@@H](CO)O[C@H](OC)C1
- inhibition [6]: inactive
- inhibition [7]: inactive
- inhibition [8]: inactive
- inhibition [9]: inactive
- inhibition [10]: inactive
- inhibition [11]: 6%
- inhibition [12]: inactive
- inhibition [13]: inactive
- inhibition [14]: 51%
- inhibition [15]: inactive
- IC50 [16]: 55.1 µM

SMILES: OC[C@H]1CNC[C@@H](O)[C@@H]1O
- INH [17]: 86 µM

SMILES: O[C@@H]1[C@H](O)[C@H](O)[C@@]2(O)CO[C@H]1N2C(=S)Nc1ccccc1
- Ki [1]: 750 µM

Source: ChEMBL document CHEMBL1821567, “Synthesis and glycosidase inhibitory profiles of functionalised morpholines and oxazepanes” (Bioorg Med Chem, 2011)
